Some results are limits rather than exact numbers.

Experiment [1] concerns the target T1, 5-hydroxytryptamine receptor 1A (Rattus norvegicus, UniProt P19327).
T1 sequence (P19327 whole entry): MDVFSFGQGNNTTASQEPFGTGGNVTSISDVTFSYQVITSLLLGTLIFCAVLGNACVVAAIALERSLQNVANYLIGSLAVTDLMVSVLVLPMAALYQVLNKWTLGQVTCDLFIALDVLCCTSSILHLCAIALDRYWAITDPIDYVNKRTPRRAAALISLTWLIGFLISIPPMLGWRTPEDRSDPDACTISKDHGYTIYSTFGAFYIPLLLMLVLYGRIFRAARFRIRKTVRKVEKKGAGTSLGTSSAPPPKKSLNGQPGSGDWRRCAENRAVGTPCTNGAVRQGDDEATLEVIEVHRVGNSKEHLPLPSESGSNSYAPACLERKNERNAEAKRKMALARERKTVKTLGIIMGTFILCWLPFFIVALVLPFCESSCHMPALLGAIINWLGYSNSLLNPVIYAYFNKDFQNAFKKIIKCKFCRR
The experiment is described as follows: In vitro displacement of [3H]8-OH-DPAT binding to rat hippocampal 5-hydroxytryptamine 1A receptor. In kind it is tissue-based, Hippocampus.

The target in experiment [2] is T2, D(2) dopamine receptor (Homo sapiens, UniProt P14416). As to the kind of experiment: Displacement of [3H]raclopride from human Dopamine receptor D2A.
In experiment [3] the target is T3, D(1A) dopamine receptor (Rattus norvegicus, UniProt P18901). As to the kind of experiment: Affinity for dopamine receptor D1 binding measured by competition against [3H]-SCH- 23390 to rat striatal membrane. Further details: species or system Striatum. In outline:
(§1)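 Radioligand displacement analysed with a one-site model. D1 sites come from rat striatum and are labelled with [3H]SCH23390. D2A is the cloned human receptor expressed in Ltk- cells and labelled with [3H]raclopride. Ki is the mean ± standard error of n = 2–3 experiments.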

Experiment [4] concerns Rattus norvegicus. The experiment is described as follows: In vivo accumulation of DOPA in percent of saline control was determined in limbic forebrain of reserpine pretreated rat at a dose of 2.9 uM/kg. The experiment is classed as functional. The method, boiled down: (§2)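 Reserpine 5 mg/kg sc given 18–20 h before. Single test dose given; 30 min later decarboxylase inhibited with NSD1015 (117 mg/kg sc). 5-HTP or DOPA accumulation measured in limbic forebrain, striatum and cortex, expressed as percent of saline controls (mean ± SEM, n = 2–4). Saline-control DOPA levels given in ng/g tissue. One-way ANOVA with Fischer's PLSD, p < 0.05.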

The subject of experiment [5] is Rattus norvegicus. As to the kind of experiment: In vivo accumulation of 5HTP in percent of saline control was determined in limbic forebrain of reserpine pretreated rat at a dose of 2.9 uM/kg. In kind it is functional. In outline: as §2
Experiment [6] concerns Rattus norvegicus. As to the kind of experiment: In vivo accumulation of 5HTP in percent of saline control was determined in striatum of reserpine pretreated rat at a dose of 2.9 uM/kg. The experiment is classed as functional. In outline: as §2
Experiment [7] has as its system Rattus norvegicus. The experiment is described as follows: In vivo accumulation of DOPA in percent of saline control was determined in cortex of reserpine pretreated rat at a dose of 2.9 uM/kg. The experiment is classed as functional. In outline: as §2
Experiment [8] relates to Rattus norvegicus. The experiment is described as follows: In vivo accumulation of 5HTP in percent of saline control was determined in cortex of reserpine pretreated rat at a dose of 2.9 uM/kg. In kind it is functional. In outline:
as §2

For experiment [9], the system named is Rattus norvegicus. As to the kind of experiment: In vivo accumulation of DOPA in percent of saline control was determined in striatum of reserpine pretreated rat at a dose of 2.9 uM/kg. In kind it is functional. The method, boiled down: as §2
Experiment [10] concerns Rattus norvegicus. As to the kind of experiment: In vivo accumulation of 5HTP in percent of saline control was determined in cortex of reserpine pretreated rat at dose of 3.2 uM/kg. The experiment is classed as functional. The method, boiled down: (§3)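 Rats get reserpine 5 mg/kg sc 18–20 h beforehand. A single dose of test drug is given. NSD1015 (117 mg/kg sc) is injected 30 min after drug to block decarboxylase. 5-HTP or DOPA accumulation is measured in limbic forebrain, striatum and cortex and expressed as percent of saline controls, mean ± SEM, n = 2–4. Statistics use one-way ANOVA with Fisher's PLSD.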

Experiment [11] deals with Rattus norvegicus. The experiment is described as follows: In vivo accumulation of DOPA in percent of saline control was determined in striatum of reserpine pretreated rat at dose of 3.2 uM/kg. In kind it is functional. In outline: as §3
For experiment [12], the system named is Rattus norvegicus. The experiment is described as follows: In vivo accumulation of DOPA in percent of saline control was determined in limbic forebrain of reserpine pretreated rat at dose of 3.2 uM/kg. The experiment is classed as functional. The method, boiled down:
as §3

Experiment [13] relates to Rattus norvegicus. The experiment is described as follows: In vivo accumulation of DOPA in percent of saline control was determined in cortex of reserpine pretreated rat at dose of 3.2 uM/kg. In kind it is functional. In outline:
as §3

Experiment [14] deals with Rattus norvegicus. As to the kind of experiment: In vivo accumulation of 5HTP in percent of saline control was determined in striatum of reserpine pretreated rat at dose of 3.2 uM/kg. In kind it is functional. The method, boiled down:
as §3

In experiment [15] the test system is Rattus norvegicus. The experiment is described as follows: In vivo accumulation of 5HTP in percent of saline control was determined in limbic forebrain of reserpine pretreated rat at dose of 3.2 uM/kg. The experiment is classed as functional. In outline: as §3
In experiment [16] the target is T3, D(1A) dopamine receptor.
The target of experiment [17] is T2, D(2) dopamine receptor. The experiment is described as follows: Displacement of [3H]-raclopride fromd human Dopamine receptor D2A expressed in LtK- cells. The experiment is classed as cell-based. The method, boiled down: as §1
For experiment [18], the system named is Rattus norvegicus. As to the kind of experiment: In vivo accumulation of 5HTP in percent of saline control was determined in limbic forebrain of reserpine pretreated rat at a dose of 3.7 uM/kg. The experiment is classed as functional. The method, boiled down: as §3
Experiment [19] relates to Rattus norvegicus. The experiment is described as follows: In vivo accumulation of 5HTP in percent of saline control was determined in striatum of reserpine pretreated rat at a dose of 3.7 uM/kg. In kind it is functional. The method, boiled down:
as §3

The subject of experiment [20] is Rattus norvegicus. As to the kind of experiment: In vivo accumulation of 5HTP in percent of saline control was determined in cortex of reserpine pretreated rat at a dose of 3.7 uM/kg. In kind it is functional. The method, boiled down: as §3
In experiment [21] the test system is Rattus norvegicus. As to the kind of experiment: In vivo accumulation of DOPA in percent of saline control was determined in limbic forebrain of reserpine pretreated rat at a dose of 3.7 uM/kg. The experiment is classed as functional. The method, boiled down:
as §3

In experiment [22] the test system is Rattus norvegicus. The experiment is described as follows: In vivo accumulation of DOPA in percent of saline control was determined in striatum of reserpine pretreated rat at a dose of 3.7 uM/kg. The experiment is classed as functional. The method, boiled down:
as §3

The subject of experiment [23] is Rattus norvegicus. The experiment is described as follows: In vivo accumulation of DOPA in percent of saline control was determined in cortex of reserpine pretreated rat at a dose of 3.7 uM/kg. The experiment is classed as functional. In outline:
as §3

T2 sequence (P14416 whole entry): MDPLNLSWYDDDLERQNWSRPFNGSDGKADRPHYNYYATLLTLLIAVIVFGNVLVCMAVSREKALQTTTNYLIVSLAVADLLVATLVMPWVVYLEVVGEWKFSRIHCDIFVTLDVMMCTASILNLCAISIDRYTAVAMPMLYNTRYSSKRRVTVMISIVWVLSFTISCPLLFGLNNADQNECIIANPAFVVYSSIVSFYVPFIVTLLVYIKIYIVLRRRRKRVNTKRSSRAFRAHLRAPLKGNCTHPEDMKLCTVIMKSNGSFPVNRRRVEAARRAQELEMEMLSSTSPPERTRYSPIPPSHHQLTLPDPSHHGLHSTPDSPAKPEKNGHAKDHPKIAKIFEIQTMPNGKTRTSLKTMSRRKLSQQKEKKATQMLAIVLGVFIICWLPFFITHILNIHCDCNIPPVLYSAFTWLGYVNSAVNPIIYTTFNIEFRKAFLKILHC
T3 sequence (P18901 whole entry): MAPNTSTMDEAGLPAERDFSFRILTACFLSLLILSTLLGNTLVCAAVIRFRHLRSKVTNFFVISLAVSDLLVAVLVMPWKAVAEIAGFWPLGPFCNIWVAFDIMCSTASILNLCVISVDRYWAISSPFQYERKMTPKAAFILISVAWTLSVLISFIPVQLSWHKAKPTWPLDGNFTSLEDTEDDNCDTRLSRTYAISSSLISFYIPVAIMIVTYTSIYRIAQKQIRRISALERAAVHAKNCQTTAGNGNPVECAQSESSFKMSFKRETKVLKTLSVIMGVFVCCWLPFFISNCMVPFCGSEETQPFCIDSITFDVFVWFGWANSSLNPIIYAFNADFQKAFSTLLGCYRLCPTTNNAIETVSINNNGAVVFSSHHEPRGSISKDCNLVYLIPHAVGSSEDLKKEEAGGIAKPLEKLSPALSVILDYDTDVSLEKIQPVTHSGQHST

Take `C=Cc1cccc2c1-c1cccc3c1[C@@H](C2)N(C)CC3`: the Ki in [1] is 6 nM; in experiment [2] it was 177 nM; in [3] it was 720 nM.
With `CN1CCc2cccc3c2[C@H]1Cc1cccc(-c2ccccc2)c1-3`, the Accumulation is given as 95 in [4]; 95 in experiment [5]; 106 in experiment [6]; 107 in experiment [7]; 133 in experiment [8]; 93 in experiment [9]. The results for the Ki in experiment [1], in experiment [2] and in experiment [3] were 1.8 nM, 233 nM and 3630 nM, respectively.
For the molecule `CCCN1CCc2cccc3c2[C@H]1Cc1cccc(O)c1-3`, the Accumulation worked out at 87 in experiment [10]; 29 in experiment [11]; 66 in [12]; 106 in experiment [13]; 97 in experiment [14]; 122 in experiment [15].
With `Cc1cccc2c1-c1cccc3c1[C@@H](C2)N(C)CC3`, the Ki was 14.4 nM in [1], 201 nM in [2] and 700 nM in experiment [16].
`CN1CCc2cccc3c2[C@H]1Cc1cccc(C(N)=O)c1-3`: the inhibitory constant (Ki) was 198 nM in experiment [1], over 4000 nM in experiment [16] and over 10000 nM in experiment [17].
With `Oc1cccc2c1-c1cccc3c1[C@@H](C2)NCC3`, the Accumulation in experiment [18] is 108; in experiment [19] it was 89; in experiment [20] it was 122; in experiment [21] it was 78; in experiment [22] it was 71; in experiment [23] it was 96. The results for the Ki in experiment [1], in experiment [16] and in experiment [17] were 5.7 nM, 1100 nM and over 1000 nM, respectively.
For `COc1ccccc1-c1cccc2c1-c1cccc3c1[C@@H](C2)N(C)CC3`, the Ki is 26.9 nM in experiment [1], over 3000 nM in experiment [16] and 1330 nM in [17].
In the case of `CC(=O)c1cccc2c1-c1cccc3c1[C@@H](C2)N(C)CC3`, the inhibition constant (Ki) was determined as 57.1 nM in experiment [1], 4690 nM in [3] and 311 nM in experiment [17].
Consider `CC(C)N1CCc2cccc3c2[C@H]1Cc1cccc(O)c1-3`, for which the values for the Ki in [1], in experiment [16] and in experiment [17] were 437 nM, over 10000 nM and 1010 nM, respectively.
On to `CN1CCc2cccc3c2[C@H]1Cc1cccc(OS(=O)(=O)C(F)(F)F)c1-3`, for which the Ki was 7.7 nM in experiment [1], 195 nM in [2] and 386 nM in [16].

The record behind these values is ChEMBL document CHEMBL1129625, “11-substituted (R)-aporphines: synthesis, pharmacology, and modeling of D2A and 5-HT1A receptor interactions” (J Med Chem, 1996).
